The subject of assay [1] is SK-MEL-28. Briefly: Cytotoxicity against human SK-MEL-28 cells.
For another assay, the system named is DU-145. Put plainly: Cytotoxicity against human DU145 cells after 48 hrs by SRB assay. The format is functional, cell-based. The note with it: Homo sapiens, DU-145, 48 h. Summed up:
(§1)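 Cells grown in RPMI 1640 with 10% FBS and penicillin/streptomycin at 37 °C and 5% CO₂, trypsinized, then seeded at 5 × 10³/well. After 18 h drug-free attachment, samples in DMSO/EtOH/PBS (0.5:0.5:99) were added for 48 h continuous exposure. Cells were fixed with cold TCA (1 h, 4 °C) and stained with SRB (10 min). Tris-solubilized stain read at 490 nm. Triplicate wells, mean ± SD; GI₅₀ derived.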
For orientation: The SRB assay estimates cell density from bound dye.

The next assay concerns HT-29. Briefly: Cytotoxicity against human HT29 cells after 48 hrs by SRB assay. The format is functional, cell-based. The note with it: Homo sapiens, HT-29, 48 h. Summed up: as §1
The test system of another assay is A549. Briefly: Cytotoxicity against human A549 cells after 48 hrs by SRB assay. The class given is functional, cell-based. The note with it: Homo sapiens, A549, 48 h. Summed up:
as §1

The nature of assay [2]: Cytotoxicity against human HeLa-APL cells after 48 hrs by SRB assay. The format is functional. The method, boiled down:
as §1

For the next assay, the system named is LNCaP. Put plainly: Cytotoxicity against human LNcaP cells after 48 hrs by SRB assay. The format is functional. The method, boiled down:
as §1

Another assay has as its system K562. Put plainly: Cytotoxicity against human K562 cells after 48 hrs by SRB assay. The class given is functional. The note with it: K562, 48 h. Summed up:
as §1

Assay [3] is described as follows: Cytotoxicity against human IGROV-ET cells after 48 hrs by SRB assay. The format is functional. The method, boiled down: as §1
Assay [4] can be described thus: Cytotoxicity against human IGROV cells after 48 hrs by SRB assay. The format is functional. The method, boiled down:
as §1

Assay [5] concerns LoVo. Put plainly: Cytotoxicity against human LoVo cells after 48 hrs by SRB assay. The class given is functional.
Assay [6] has as its system SK-MEL-28. Briefly: Cytotoxicity against human SK-MEL-28 cells after 48 hrs by SRB assay. The format is functional, cell-based. The note with it: Homo sapiens, SK-MEL-28, 48 h. The method, boiled down:
as §1

In the next assay the test system is PANC-1. Briefly: Cytotoxicity against human PANC1 cells after 48 hrs by SRB assay. The class given is functional. The settings on record: PANC-1, 48 h. The method, boiled down:
as §1

For assay [7], the system named is LoVo. Briefly: Cytotoxicity against human doxorubicin resistant LoVo cells after 48 hrs by SRB assay. The class given is functional. The method, boiled down:
as §1

Another assay has as its system SK-BR-3. Put plainly: Cytotoxicity against human SKBR3 cells after 48 hrs by SRB assay. The note with it: SK-BR-3, 48 h. The class given is functional. The method, boiled down: as §1
Another assay has as its system HeLa. Put plainly: Cytotoxicity against human HeLa cells after 48 hrs by SRB assay. The class given is functional. Summed up:
as §1

[8] abbreviates: read-out: LC50 (the source's name).

Results on four molecules are retold here after ChEMBL document CHEMBL1156597, “Structure-activity relationship of kahalalide F synthetic analogues” (J Med Chem, 2008).

Regarding `C/C=C1\NC(=O)[C@H](Cc2ccccc2)NC(=O)[C@@H](C(C)C)NC(=O)[C@@H]([C@H](C)CC)NC(=O)[C@H](NC(=O)[C@H](NC(=O)[C@H]2CCCN2C(=O)[C@H](NC(=O)[C@@H](NC(=O)[C@@H](NC(=O)[C@H](NC(=O)CCCC(C)C)C(C)C)[C@@H](C)O)C(C)C)C(C)C)[C@H](C)CC)[C@H](C)OC(=O)[C@H](C(C)C)NC1=O`, the IC50 in the assay on SK-MEL-28 [1], in the assay on DU-145 and with HT-29 was 3670 nM in each case.
`C/C=C1\NC(=O)[C@H](Cc2ccccc2)NC(=O)[C@@H](C(C)C)NC(=O)[C@@H]([C@H](C)CC)NC(=O)[C@H](NC(=O)[C@H](NC(=O)[C@H](CCCN)NC(=O)[C@H]2CCCN2C(=O)[C@@H](NC(=O)[C@H](NC(=O)[C@@H](NC(=O)[C@H](NC(=O)CCCC(C)C)C(C)C)[C@@H](C)O)C(C)C)C(C)C)[C@H](C)CC)[C@H](C)OC(=O)[C@H](C(C)C)NC1=O`: the IC50 in the assay with A549, in the assay with SK-MEL-28 [1], in the assay on DU-145 and in the assay with HT-29 was 3390 nM throughout.
In the case of `C/C=C1\NC(=O)[C@H](Cc2ccccc2)NC(=O)[C@@H](C(C)C)NC(=O)[C@@H]([C@H](C)CC)NC(=O)[C@H](NC(=O)[C@H](NC(=O)[C@H](CCCN)NC(=O)[C@H]2CCCN2C(=O)[C@H](NC(=O)[C@@H](NC(=O)[C@@H](NC(=O)[C@H](NC(=O)CCCN(C)C)C(C)C)[C@@H](C)O)C(C)C)C(C)C)[C@H](C)CC)[C@H](C)OC(=O)[C@H](C(C)C)NC1=O`, the IC50 in the assay with A549, with SK-MEL-28 [1], in the assay on DU-145 and in the assay with HT-29 was 6770 nM in each case.
Consider `C/C=C1\NC(=O)[C@H](Cc2ccccc2)NC(=O)[C@@H](C(C)C)NC(=O)[C@@H]([C@H](C)CC)NC(=O)[C@H](NC(=O)[C@H](NC(=O)[C@H](CCCN)NC(=O)[C@H]2CCCN2C(=O)[C@H](NC(=O)[C@@H](NC(=O)[C@@H](NC(=O)[C@H](NC(=O)CCCC(C)C)C(C)C)[C@@H](C)O)C(C)C)C(C)C)[C@H](C)CC)[C@H](C)OC(=O)[C@H](C(C)C)NC1=O` [KAHALALIDE F], for which the LC50 (as a rule, the concentration that kills 50% of the test population) with A549 worked out at 4520 nM. Further, the total growth inhibition concentration (TGI) (as a rule, the concentration giving total growth inhibition) in the assay on A549 worked out at 2200 nM; in assay [2], 2020 nM; in the assay on LNCaP, 1960 nM; in the assay on K562 it was 3320 nM; in assay [3], 1300 nM; in [4], 1180 nM. The TGI in the assay with LoVo [5] is 614 nM; in the assay on DU-145, 1720 nM; with SK-MEL-28 [6] it was 2260 nM; with PANC-1, 3330 nM; with LoVo [7], 485 nM; with HT-29, 915 nM. Also, the TGI was determined as 810 nM with SK-BR-3 and 1970 nM in the assay with HeLa. In addition, the GI50 (commonly the concentration that inhibits growth by half) in the assay with A549 (read-out: GI50) was 1160 nM; in assay [2], 975 nM; in the assay on LNCaP, 960 nM; with K562 it was 1930 nM; in [3] (read-out: GI50) it was 550 nM; in assay [4] (read-out: GI50) it was 493 nM. Besides, the GI50 with LoVo [5] came to 334 nM; in the assay on DU-145 (read-out: GI50), 931 nM; in the assay with SK-MEL-28 [6] (read-out: GI50), 1190 nM; with PANC-1 it was 1770 nM; in the assay with LoVo [7] it was 299 nM; in the assay on HT-29, 432 nM. Also, the figures for the GI50 in the assay on SK-BR-3 (read-out: GI50) and in the assay with HeLa were 363 nM and 965 nM, respectively. The same molecule registered an LC50 (concentration giving 50% net cell kill) in [2] of 4290 nM. Also, the CC50 in the assay with LNCaP (setting [8]) is 4260 nM; in the assay with K562 (setting [8]), 5280 nM; in assay [3] (setting [8]), 3280 nM; in [4] (setting [8]) it was 3220 nM; in the assay with LoVo [5] (setting [8]), 1510 nM; with DU-145 (setting [8]), 3720 nM. Further, the CC50 came out at 4500 nM with SK-MEL-28 [6] (setting [8]); 5070 nM in the assay on PANC-1 (setting [8]); 1470 nM in the assay on LoVo [7] (setting [8]); 2240 nM with HT-29 (setting [8]); 1980 nM in the assay with SK-BR-3 (setting [8]); 4730 nM in the assay with HeLa (setting [8]).
